Laboratory results from ChEMBL document CHEMBL5046217, “Discovery of New Imidazo[2,1-b]thiazole Derivatives as Potent Pan-RAF Inhibitors with Promising In Vitro and In Vivo Anti-melanoma Activity” (J Med Chem, 2021).

Assays:
[1] = system: Panel CNS (Carcinoma cell lines); experiment: Antiproliferative activity against human Panel CNS (Carcinoma cell lines) assessed as cell growth inhibition measured after 48 hrs by SRB assay
[2] = system: M14; experiment: Antiproliferative activity against human M14 cells assessed as cell growth inhibition measured after 48 hrs by SRB assay; conditions: M14, 48 h
[3] = target: Mitogen-activated protein kinase 14 (Homo sapiens, UniProt Q16539); experiment: Inhibition of MAPK14 (unknown origin) incubated for 1 hr by qPCR analysis
Method in brief: (§1)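 Competition binding assay. Kinases were either T7-phage-tagged (grown in an E. coli BL21-derived host) or expressed in HEK-293 cells and DNA-tagged. […] Bound kinase was eluted with non-biotinylated ligand and quantified by qPCR.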

[4] = system: Panel leukemia (Carcinoma cell lines); experiment: cells; conditions: Homo sapiens, 48 h, read-out: INH
[5] = system: Panel melanoma (Carcinoma cell lines); experiment: cells; conditions: Homo sapiens, 48 h, read-out: INH
[6] = system: Panel breast (Carcinoma cell lines); experiment: Antiproliferative activity against human Panel breast (Carcinoma cell lines) assessed as cell growth inhibition measured after 48 hrs by SRB assay
[7] = system: Panel prostate (Carcinoma cell lines); experiment: Antiproliferative activity against human Panel prostate (Carcinoma cell lines) assessed as cell growth inhibition measured after 48 hrs by SRB assay
[8] = target: Mitogen-activated protein kinase 8 (Homo sapiens, UniProt P45983); experiment: Inhibition of MAPK8 (unknown origin) incubated for 1 hr by qPCR analysis; method in brief: as §1
[9] = system: SK-MEL-5; experiment: Antiproliferative activity against human SK-MEL-5 cells assessed as cell growth inhibition measured after 48 hrs by SRB assay; conditions: SK-MEL-5, 48 h
[10] = system: Panel leukemia (Carcinoma cell lines); experiment: Antiproliferative activity against human Panel leukemia (Carcinoma cell lines) assessed as cell growth inhibition measured after 48 hrs by SRB assay
[11] = system: SK-MEL-28; experiment: Antiproliferative activity against human SK-MEL-28 cells assessed as cell growth inhibition measured after 48 hrs by SRB assay; conditions: SK-MEL-28, 48 h
[12] = system: Malme-3M; experiment: Antiproliferative activity against human Malme-3M cells assessed as total growth inhibition measured after 48 hrs by SRB assay
[13] = target: RAF proto-oncogene serine/threonine-protein kinase (Homo sapiens, UniProt P04049); experiment: Inhibition of human wild type CRAF using myelin basic protein as substrate in presence of [gamma-33P]ATP incubated for 40 mins by scintillation counting method
[14] = target: Mitogen-activated protein kinase kinase kinase 20 (Homo sapiens, UniProt Q9NYL2); experiment: Inhibition of ZAK (unknown origin) incubated for 1 hr by qPCR analysis; method in brief: as §1
[15] = target: BDNF/NT-3 growth factors receptor (Homo sapiens, UniProt Q16620); experiment: Inhibition of NTRK2 (unknown origin) incubated for 1 hr by qPCR analysis
[16] = target: Serine/threonine-protein kinase B-raf (Homo sapiens, UniProt P15056, V600E); experiment: Inhibition of human BRAF V600E mutant using myelin basic protein as substrate in presence of [gamma-33P]ATP incubated for 40 mins by scintillation counting method
Method in brief: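 Radiometric kinase assay run at Reaction Biology. Kinase (5−10 mU) in 25 mM Tris pH 7.5, 0.02 mM EGTA, 10 mM magnesium acetate with 0.66 mg/mL myelin basic protein and [γ-33P]ATP at 1 μM ATP. Reaction started with Mg-ATP and run 40 min at room temperature, then stopped with 3% phosphoric acid. Spotted on P30 filtermat, washed, scintillation counted.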

[17] = Cytotoxicity against human L132 cells assessed as cell growth inhibition incubated for 48 hrs by MTT assay; assay type: toxicity, cell-based
[18] = system: MDA-MB-435; experiment: Antiproliferative activity against human MDA-MB-435 cells assessed as total growth inhibition measured after 48 hrs by SRB assay; conditions: MDA-MB-435, 48 h
[19] = system: UACC-257; experiment: Antiproliferative activity against human UACC-257 cells assessed as total growth inhibition measured after 48 hrs by SRB assay; conditions: UACC-257, 48 h
[20] = system: MDA-MB-435; experiment: Antiproliferative activity against human MDA-MB-435 cells assessed as cell growth inhibition measured after 48 hrs by SRB assay; conditions: MDA-MB-435, 48 h
[21] = system: M14; experiment: Antiproliferative activity against human M14 cells assessed as total growth inhibition measured after 48 hrs by SRB assay; conditions: M14, 48 h
[22] = system: Panel CNS (Carcinoma cell lines); experiment: cells; conditions: Homo sapiens, 48 h, read-out: INH
[23] = in vitro; conditions: human, BJ cells and Malme-3M cells

Chain of Mitogen-activated protein kinase kinase kinase 20 (Q9NYL2 whole entry): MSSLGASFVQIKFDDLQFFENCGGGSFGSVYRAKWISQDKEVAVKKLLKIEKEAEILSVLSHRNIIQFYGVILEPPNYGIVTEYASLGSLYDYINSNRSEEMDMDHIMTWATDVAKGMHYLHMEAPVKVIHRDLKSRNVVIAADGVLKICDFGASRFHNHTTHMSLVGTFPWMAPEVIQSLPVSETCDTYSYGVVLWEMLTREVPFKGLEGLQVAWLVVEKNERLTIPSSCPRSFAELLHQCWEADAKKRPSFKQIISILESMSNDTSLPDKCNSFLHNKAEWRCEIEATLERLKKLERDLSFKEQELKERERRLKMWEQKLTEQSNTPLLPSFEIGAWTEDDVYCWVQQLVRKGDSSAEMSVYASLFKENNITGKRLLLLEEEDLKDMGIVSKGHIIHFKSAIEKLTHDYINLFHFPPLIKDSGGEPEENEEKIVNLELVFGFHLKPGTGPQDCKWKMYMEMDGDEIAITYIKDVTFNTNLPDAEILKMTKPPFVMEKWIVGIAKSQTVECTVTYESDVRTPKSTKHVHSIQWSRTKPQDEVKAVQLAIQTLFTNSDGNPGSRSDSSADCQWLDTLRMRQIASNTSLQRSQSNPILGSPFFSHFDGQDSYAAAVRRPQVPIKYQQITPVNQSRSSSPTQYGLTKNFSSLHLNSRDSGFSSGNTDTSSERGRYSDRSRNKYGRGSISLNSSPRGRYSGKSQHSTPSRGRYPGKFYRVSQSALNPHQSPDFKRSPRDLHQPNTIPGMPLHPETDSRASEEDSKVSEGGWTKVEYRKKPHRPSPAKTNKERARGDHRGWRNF
Chain of BDNF/NT-3 growth factors receptor (Q16620 whole entry): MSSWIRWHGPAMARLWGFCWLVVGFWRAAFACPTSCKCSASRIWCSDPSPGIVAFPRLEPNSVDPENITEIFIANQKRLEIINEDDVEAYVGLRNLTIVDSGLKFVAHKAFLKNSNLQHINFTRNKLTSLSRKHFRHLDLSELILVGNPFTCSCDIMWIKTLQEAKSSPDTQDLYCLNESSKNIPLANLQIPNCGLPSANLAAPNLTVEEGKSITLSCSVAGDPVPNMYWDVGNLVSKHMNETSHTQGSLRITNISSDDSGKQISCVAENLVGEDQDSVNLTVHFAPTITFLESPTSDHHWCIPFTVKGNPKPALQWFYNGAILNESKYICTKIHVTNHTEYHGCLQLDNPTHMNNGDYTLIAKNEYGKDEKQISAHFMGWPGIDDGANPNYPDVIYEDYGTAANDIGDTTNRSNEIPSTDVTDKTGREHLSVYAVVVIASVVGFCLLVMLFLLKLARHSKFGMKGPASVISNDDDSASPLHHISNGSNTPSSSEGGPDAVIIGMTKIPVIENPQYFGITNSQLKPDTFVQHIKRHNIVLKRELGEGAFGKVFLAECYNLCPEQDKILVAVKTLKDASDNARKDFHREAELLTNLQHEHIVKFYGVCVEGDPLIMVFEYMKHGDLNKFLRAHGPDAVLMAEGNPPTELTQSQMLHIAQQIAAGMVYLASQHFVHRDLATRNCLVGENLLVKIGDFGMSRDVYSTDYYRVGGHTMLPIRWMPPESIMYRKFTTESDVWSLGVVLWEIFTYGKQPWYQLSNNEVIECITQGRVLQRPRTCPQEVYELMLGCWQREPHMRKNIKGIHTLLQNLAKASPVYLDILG
Chain of RAF proto-oncogene serine/threonine-protein kinase (P04049 whole entry): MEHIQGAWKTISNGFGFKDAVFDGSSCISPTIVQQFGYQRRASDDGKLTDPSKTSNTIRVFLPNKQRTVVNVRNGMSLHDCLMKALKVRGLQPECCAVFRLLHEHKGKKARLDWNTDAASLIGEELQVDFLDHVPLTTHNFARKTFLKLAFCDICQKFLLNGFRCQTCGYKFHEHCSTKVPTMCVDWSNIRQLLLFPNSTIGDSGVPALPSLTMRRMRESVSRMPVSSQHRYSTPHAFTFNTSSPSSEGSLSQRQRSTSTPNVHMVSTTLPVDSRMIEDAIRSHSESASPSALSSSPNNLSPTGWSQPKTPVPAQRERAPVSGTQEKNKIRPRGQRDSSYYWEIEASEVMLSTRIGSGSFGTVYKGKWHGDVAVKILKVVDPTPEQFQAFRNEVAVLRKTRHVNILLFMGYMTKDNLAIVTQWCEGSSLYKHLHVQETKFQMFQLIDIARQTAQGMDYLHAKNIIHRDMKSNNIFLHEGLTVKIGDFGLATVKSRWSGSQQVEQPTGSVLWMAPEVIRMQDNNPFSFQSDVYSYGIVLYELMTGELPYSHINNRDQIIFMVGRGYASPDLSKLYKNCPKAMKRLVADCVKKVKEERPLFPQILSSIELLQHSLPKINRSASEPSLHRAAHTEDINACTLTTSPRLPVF
Chain of Serine/threonine-protein kinase B-raf (P15056 2-766 V600E limits assumed): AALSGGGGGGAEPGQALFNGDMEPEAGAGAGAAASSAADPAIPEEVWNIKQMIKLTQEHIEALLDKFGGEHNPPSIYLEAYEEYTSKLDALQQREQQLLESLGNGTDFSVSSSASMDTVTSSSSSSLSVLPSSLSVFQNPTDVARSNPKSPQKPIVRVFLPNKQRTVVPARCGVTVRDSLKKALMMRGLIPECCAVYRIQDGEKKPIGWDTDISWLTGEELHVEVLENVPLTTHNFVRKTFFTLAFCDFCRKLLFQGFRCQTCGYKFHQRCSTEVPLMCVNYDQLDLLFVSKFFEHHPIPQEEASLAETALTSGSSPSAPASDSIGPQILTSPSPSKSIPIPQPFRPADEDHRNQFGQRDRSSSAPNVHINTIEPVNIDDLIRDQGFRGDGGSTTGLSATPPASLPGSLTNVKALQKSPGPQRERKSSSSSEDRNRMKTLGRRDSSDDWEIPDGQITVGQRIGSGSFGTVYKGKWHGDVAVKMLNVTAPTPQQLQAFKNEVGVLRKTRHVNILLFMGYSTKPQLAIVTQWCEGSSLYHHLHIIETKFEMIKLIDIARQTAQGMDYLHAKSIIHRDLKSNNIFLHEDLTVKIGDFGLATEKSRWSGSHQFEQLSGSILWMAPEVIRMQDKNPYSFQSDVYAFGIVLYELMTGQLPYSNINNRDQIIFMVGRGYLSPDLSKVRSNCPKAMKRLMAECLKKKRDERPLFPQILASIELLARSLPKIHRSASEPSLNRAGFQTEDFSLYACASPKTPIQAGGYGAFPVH
Chain of Mitogen-activated protein kinase 8 (P45983 whole entry): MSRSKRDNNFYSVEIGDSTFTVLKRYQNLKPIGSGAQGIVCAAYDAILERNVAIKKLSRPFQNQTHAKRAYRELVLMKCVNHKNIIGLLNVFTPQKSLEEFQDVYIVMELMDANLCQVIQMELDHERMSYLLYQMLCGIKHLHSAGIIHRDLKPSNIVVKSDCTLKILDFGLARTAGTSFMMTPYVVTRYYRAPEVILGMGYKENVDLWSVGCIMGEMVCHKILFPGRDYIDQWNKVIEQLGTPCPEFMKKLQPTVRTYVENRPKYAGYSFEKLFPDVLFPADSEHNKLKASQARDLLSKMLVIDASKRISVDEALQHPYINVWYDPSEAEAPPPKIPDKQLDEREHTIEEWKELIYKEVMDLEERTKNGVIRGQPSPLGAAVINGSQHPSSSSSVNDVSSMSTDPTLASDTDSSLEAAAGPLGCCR
Chain of Mitogen-activated protein kinase 14 (Q16539 whole entry): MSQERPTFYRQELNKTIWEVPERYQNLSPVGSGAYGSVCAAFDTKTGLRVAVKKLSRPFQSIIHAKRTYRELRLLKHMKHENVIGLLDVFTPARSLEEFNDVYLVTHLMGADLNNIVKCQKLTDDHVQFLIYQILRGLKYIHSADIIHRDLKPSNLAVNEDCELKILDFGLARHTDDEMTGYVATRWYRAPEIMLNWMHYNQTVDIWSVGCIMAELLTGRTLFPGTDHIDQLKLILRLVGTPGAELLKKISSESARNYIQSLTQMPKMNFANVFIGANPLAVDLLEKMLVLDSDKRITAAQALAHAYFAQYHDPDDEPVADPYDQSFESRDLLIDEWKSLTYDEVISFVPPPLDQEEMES

IC50 [1]: 3.19 µM | IC50 [3]: 1.78 µM | IC50 [6]: 2.41 µM | IC50 [7]: 2.38 µM | IC50 [8]: 1.87 µM | IC50 [9]: 1.06 µM | IC50 [10]: 2.04 µM | IC50 [11]: 2.29 µM | IC50 [13]: 0.005 µM | IC50 [14]: 10.3 µM | IC50 [15]: 10.3 µM | IC50 [16]: 0.00098 µM | IC50 [20]: 2 µM
SMILES: O=S(=O)(NCCCNc1nccc(-c2c(-c3cccc(O)c3)nc3sccn23)n1)c1cccc(F)c1
IC50 [2]: 2.54 µM | inhibition at 10 µM [4]: 93.8% | inhibition at 10 µM [5]: 101% | TGI [12]: 7.86 µM | IC50 at 48 h [17]: 56.3 µM | TGI [18]: 6.51 µM | TGI [19]: > 100 µM | TGI [21]: 10.2 µM | inhibition at 10 µM [22]: 83.1% | selectivity ratio [23]: 17.4
